In the RNAGym collection of RNA variant scans (doi:10.1038/s41586-018-0170-7):

B1: tRNA (parent)
chain: GUUCCGUUGGCGUAAUGGUAACGCGUCUCCCUCCUAAGGAGAAGACUGCGGGUUCGAGUCCCGUACGGAACG

Variants of: B1
Test: yeast fitness, log relative to wild type (ln ratio); higher = fitter; tRNA-Arg(CCU), competitive growth, 37 C, 1 M NaCl
Outline: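 Genotype fitness is expressed as the natural log of its generations over those of the wild type. Each pool of the tRNA-Arg(CCU) variant library, carried on a HIS3 centromeric plasmid in BY4742 lacking the chromosomal gene, came from one of two independent transformations and grew 4 generations in SC-HIS at 30 °C before ~6.5 generations (~26.5 h) in SC-HIS 1M NaCl at 37 °C. Generation numbers used OD-scaled log2 output/input frequencies from 125 bp paired-end Illumina sequencing, combined across replicates by inverse-variance weighting.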

Going from U2C G6U C27U A43C C46U C66A A70U C71U to U2C G6A C27U A70U, the “yeast fitness (ln)” value rises from -0.164 to -0.0574.

First: U2C G6A C27U A70G
Second: U2C G6A C27U C66A A70G C71U
The “yeast fitness (ln)” value of the first is lower: -0.167 for the first, -0.106 for the second.

Compared with U2C G6U C27U A43C C66U A69G A70G, U2C G6A C27U C46U C66A A70G C71U is higher in “yeast fitness (ln)” value: -0.426 for the first, -0.228 for the second.

First: U2C G6U A43C C46U A69G A70G C71U
Second: U2C G6A A69G C71U
The “yeast fitness (ln)” value of the first is higher: -0.149 for the first, -0.176 for the second.

First: U2C G6A C27U C46U C66A A70U C71U
Second: U2C G6U A43C C66A A70U
The “yeast fitness (ln)” value of the first is lower: -0.172 for the first, -0.168 for the second.

Going from U2C G6U A43C C66A A70G to U2C G6U A43C C66U A69G C71U, the “yeast fitness (ln)” value falls from -0.0246 to -0.454.

First: U2C G6U A43C A69G C71U
Second: U2C G6A C27U A43C C66U A70U
The “yeast fitness (ln)” value of the first is lower: -0.255 for the first, -0.091 for the second.

Compared with U2C G6A C27U A43C C66U A70G, U2C G6A C27U A43C C46U C66A A69G A70G C71U is lower in “yeast fitness (ln)” value: -0.0396 for the first, -0.19 for the second.

First: U2C G6U C27U A43C C46U C66U C71U
Second: U2C G6U C27U A43C C46U C66A C71U
The “yeast fitness (ln)” value of the first is lower: -0.299 for the first, -0.17 for the second.

Going from U2C G6A A43C C71U to U2C G6U A43C C66A A69G A70U, the “yeast fitness (ln)” value falls from -0.0318 to -0.338.

Compared with U2C G6U A43C C66A A69G A70G, U2C G6A C27U C46U C66U C71U is lower in “yeast fitness (ln)” value: -0.029 for the first, -0.119 for the second.

Compared with U2C G6A C27U C66A A70U C71U, U2C G6U A43C A70G C71U is higher in “yeast fitness (ln)” value: -0.269 for the first, -0.185 for the second.

First: U2C G6A C27U A43C C66U A69G A70U C71U
Second: U2C G6A C27U C46U C66U
The “yeast fitness (ln)” value of the first is lower: -0.351 for the first, -0.136 for the second.

Compared with U2C G6U A43C A70U, U2C G6U A43C A70G is lower in “yeast fitness (ln)” value: -0.118 for the first, -0.188 for the second.

Going from U2C G6A C66A A70U to U2C G6A C66A A70G, the “yeast fitness (ln)” value rises from -0.094 to -0.0699.

First: U2C G6U C27U A43C C46U C66A A69G A70G
Second: U2C G6U C27U A43C C46U C66A A69G A70U
The “yeast fitness (ln)” value of the first is higher: -0.051 for the first, -0.101 for the second.

Compared with U2C G6U C27U, U2C G6A C27U C66A A70U is higher in “yeast fitness (ln)” value: -0.0654 for the first, -0.0448 for the second.

Going from U2C G6A C27U C66U A70U C71U to U2C G6U C27U A69G C71U, the “yeast fitness (ln)” value falls from -0.212 to -0.22.

Going from U2C G6U C27U A43C C66A A69G A70G to U2C G6A C27U A43C C46U C66A C71U, the “yeast fitness (ln)” value falls from -0.156 to -0.216.

Going from U2C G6U C27U A43C C46U C66U A70G C71U to U2C G6U C27U A43C C46U C66A A69G A70U C71U, the “yeast fitness (ln)” value falls from -0.225 to -0.26.

Compared with U2C G6U C27U A69G A70G, U2C G6U C27U A69G A70U is higher in “yeast fitness (ln)” value: -0.191 for the first, -0.111 for the second.

Going from U2C G6A C27U C66U C71U to U2C G6A C27U C46U A70G C71U, the “yeast fitness (ln)” value falls from -0.161 to -0.239.

Compared with U2C G6A C27U A43C A70G, U2C G6A C27U A43C A70U is higher in “yeast fitness (ln)” value: -0.153 for the first, -0.108 for the second.

First: U2C G6A C27U A43C C46U C66U A69G A70G C71U
Second: U2C G6A C46U C66U A69G A70G C71U
The “yeast fitness (ln)” value of the first is lower: -0.0764 for the first, -0.00401 for the second.

Compared with U2C G6A C27U C46U C66A A70G, U2C G6A C27U C46U C66A A70U is lower in “yeast fitness (ln)” value: -0.0252 for the first, -0.0453 for the second.

Going from U2C G6A C66U A70G to U2C G6A C66U A70U, the “yeast fitness (ln)” value falls from -0.00663 to -0.0364.

First: U2C G6A C27U C71U
Second: U2C G6U A43C C46U C66A A69G A70G
The “yeast fitness (ln)” value of the first is lower: -0.212 for the first, -0.0147 for the second.

Going from U2C G6U A43C C46U C66A A69G A70U to U2C G6A C27U A43C C46U C66A A70U, the “yeast fitness (ln)” value rises from -0.162 to -0.0497.

Compared with U2C G6A C27U A43C C46U C66A A70G, U2C G6U C27U A43C C66A C71U is lower in “yeast fitness (ln)” value: -0.101 for the first, -0.176 for the second.

Compared with U2C G6A C27U A43C C66U A70G C71U, U2C G6A C46U A69G A70U is higher in “yeast fitness (ln)” value: -0.101 for the first, -0.084 for the second.

First: U2C G6A C46U A69G A70G
Second: U2C G6A A43C C66U A69G A70U
The “yeast fitness (ln)” value of the first is higher: -0.0375 for the first, -0.232 for the second.

First: U2C G6A A43C C66U A69G A70G
Second: U2C G6U A43C C46U C66A A69G A70G C71U
The “yeast fitness (ln)” value of the first is lower: -0.0192 for the first, -0.00753 for the second.

Going from U2C G6A C46U C66U A69G A70U C71U to U2C G6A C46U C66A A70G, the “yeast fitness (ln)” value rises from -0.419 to -0.016.

Compared with U2C G6A C46U C66A A70U, U2C G6U C27U A43C C66U A69G A70U C71U is lower in “yeast fitness (ln)” value: -0.067 for the first, -0.419 for the second.

First: U2C G6U A43C C46U C66U A69G C71U
Second: U2C G6A A43C C66U A70G C71U
The “yeast fitness (ln)” value of the first is lower: -0.347 for the first, -0.0302 for the second.

Compared with U2C G6A C46U C66U, U2C G6A C27U A43C is lower in “yeast fitness (ln)” value: 0.00338 for the first, -0.0322 for the second.

Going from U2C G6A C66A A69G A70G C71U to U2C G6A A43C C46U C66U A70G C71U, the “yeast fitness (ln)” value rises from -0.139 to -0.0112.

Compared with U2C G6A C66U A69G A70G C71U, U2C G6A C27U C46U A69G A70G C71U is lower in “yeast fitness (ln)” value: -0.0248 for the first, -0.331 for the second.

First: U2C G6A A70G
Second: U2C G6A A70U
The “yeast fitness (ln)” value of the first is higher: -0.0119 for the first, -0.0455 for the second.

Compared with U2C G6A A69G A70U, U2C G6A A69G A70G is higher in “yeast fitness (ln)” value: -0.0533 for the first, -0.0526 for the second.

First: U2C G6U A43C C46U C66U A69G A70G
Second: U2C G6U A43C C46U C66U A69G A70U
The “yeast fitness (ln)” value of the first is lower: -0.262 for the first, -0.211 for the second.

In the case of U2C G6U A43C C46U C66U, the “yeast fitness (ln)” value is reported as -0.158.
